ChEMBL document CHEMBL1649535, “In vitro interactions between antifungals and immunosuppressive drugs against zygomycetes” (2009)

How the values were obtained:
Type in all cases: functional
[1] = test system: Mucor circinelloides; test: Antimicrobial activity against Mucor circinelloides after 24 hrs by broth microdilution checkerboard procedure
Outline: (§1)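 CLSI broth microdilution for filamentous fungi, adapted to checkerboard; 1–3 isolates per species. Final ranges: amphotericin B and azoles 0.004–2 μg/ml; cyclosporine 0.125–8 μg/ml; tacrolimus and rapamycin 0.06–4 μg/ml, with extra runs at 0.001–0.06 μg/ml. Incubated 24 h at 35°C and read spectrophotometrically. MIC is the lowest concentration giving 50% inhibition (amphotericin B alone: 90%). Most tests run in duplicate.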

[2] = test system: Rhizopus arrhizus; test: Antimicrobial activity against Rhizopus oryzae after 24 hrs by broth microdilution checkerboard procedure; outline: as §1
[3] = test system: Lichtheimia corymbifera; test: Antimicrobial activity against Mycocladus corymbiferus after 24 hrs by broth microdilution checkerboard procedure; outline: as §1
[4] = test system: Rhizomucor pusillus; test: Antimicrobial activity against Rhizomucor pusillus after 24 hrs by broth microdilution checkerboard procedure; outline: as §1
[5] = Antimicrobial activity against Rhizopus microsporus after 24 hrs by broth microdilution checkerboard procedure; outline: as §1

Compound	MIC [1] [µg/mL]	MIC [2] [µg/mL]	MIC [3] [µg/mL]	MIC [4] [µg/mL]	MIC [5] [µg/mL]
CCC(C)n1ncn(-c2ccc(N3CCN(c4ccc(OCC5COC(Cn6cncn6)(c6ccc(Cl)cc6Cl)O5)cc4)CC3)cc2)c1=O (centres undefined) [ITRACONAZOLE]	0.62	0.62	0.62	0.62	0.62
CC[C@@H]([C@H](C)O)n1ncn(-c2ccc(N3CCN(c4ccc(OC[C@@H]5CO[C@@](Cn6cncn6)(c6ccc(F)cc6F)C5)cc4)CC3)cc2)c1=O [POSACONAZOLE]	0.57	0.57	0.57	0.57	0.57
C=CC[C@@H]1/C=C(\C)C[C@H](C)C[C@H](OC)[C@H]2O[C@@](O)(C(=O)C(=O)N3CCCC[C@H]3C(=O)O[C@H](/C(C)=C/[C@@H]3CC[C@@H](O)[C@H](OC)C3)[C@H](C)[C@@H](O)CC1=O)[C@H](C)C[C@@H]2OC [TACROLIMUS ANHYDROUS]	≤ 0.5	≤ 0.5	≤ 0.5	> 4	> 4

Continued, values first:

MIC [1] [µg/mL]	MIC [2] [µg/mL]	MIC [3] [µg/mL]	MIC [4] [µg/mL]	MIC [5] [µg/mL]	Compound
0.125	0.125	0.125	0.125	0.125	C[C@@H]1[C@H](O)[C@@H](C)/C=C/C=C/C=C/C=C/C=C/C=C/C=C/[C@H](O[C@@H]2O[C@H](C)[C@@H](O)[C@H](N)[C@@H]2O)C[C@@H]2O[C@](O)(C[C@@H](O)C[C@@H](O)[C@H](O)CC[C@@H](O)C[C@@H](O)CC(=O)O[C@H]1C)C[C@H](O)[C@H]2C(=O)O [AMPHOTERICIN B]
0.44	0.44	0.44	0.44	0.44	C[C@@H](c1nc(-c2ccc(C#N)cc2)cs1)[C@](O)(Cn1cncn1)c1ccc(F)cc1F [RAVUCONAZOLE]
≤ 0.25	–	> 4	> 4	≤ 0.25	CO[C@H]1C[C@@H]2CC[C@@H](C)[C@@](O)(O2)C(=O)C(=O)N2CCCC[C@H]2C(=O)O[C@H]([C@H](C)C[C@@H]2CC[C@@H](O)[C@H](OC)C2)CC(=O)[C@H](C)/C=C(\C)[C@@H](O)[C@@H](OC)C(=O)[C@H](C)C[C@H](C)/C=C/C=C/C=C/1C [SIROLIMUS]
